According to ChEMBL document CHEMBL1177648, “Synthesis and anti breast cancer activity of biphenyl based chalcones” (Bioorg Med Chem, 2010):
Active and inactive are the calls of the source. No cut-off for these calls is given here.

What was measured:
MDA-MB-231 [1] = assay: Cytotoxicity against human MDA-MB-231 cells after 24 hrs by MTT assay; assay type: functional, cell-based
How it was run: (§1)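 Cells seeded at 1 × 10⁴/well in DMEM with 10% FBS and held 24 h at 37 °C in CO₂. Compounds diluted in culture medium and incubated 24 h. Medium removed, MTT (5 mg/ml) added for 4 h, formazan dissolved in DMSO, absorbance read at 540 nm. Viability given as percent of untreated cells.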

HEK293 = assay: Cytotoxicity against HEK293 cells after 24 hrs by MTT assay; assay type: cell-based, Homo sapiens; how it was run: as §1
HeLa = assay: Cytotoxicity against human HeLa cells after 24 hrs by MTT assay; assay type: functional, cell-based; how it was run: as §1
MCF7 = assay: Cytotoxicity against human MCF7 cells after 24 hrs by MTT assay; assay type: functional, cell-based; how it was run: as §1
MDA-MB-231 [2] = assay: Induction of apoptosis in human MDA-MB-231 cells assessed as reduction in membrane potential at 5 uM after 24 hrs by flow cytometry; assay type: functional, cell-based
How it was run: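 MDA-MB-231 cells treated 24 h at 5 µM, collected by trypsinization and washed with PBS. Cells loaded with JC-1 for 15 min at 37 °C, rinsed three times in phenol-red-free high-glucose DMEM and resuspended in prewarmed medium. Membrane potential taken as the red/green (590/530 nm) fluorescence ratio.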

MDA-MB-231 [3] = assay: Cell cycle arrest in human MDA-MB-231 cells assessed as increase in bax mRNA expression at 5 uM after 24 hrs by RT-PCR; assay type: functional, cell-based
How it was run: (§2)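 MDA-MB231 cells (1 × 10⁶) grown overnight in six-well plates, treated at 5 µM. Total RNA isolated with Trizol, 1 µg digested with DNase I, then reverse transcribed. Relative mRNA levels of cyclin A1, bax, bcl-2, p21 and p53 measured by real-time PCR against untreated control.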

MDA-MB-231 [4] = assay: Cell cycle arrest in human MDA-MB-231 cells assessed as decrease in S phase at 5 uM after 24 hrs annexin-V FITC and PI staining by flow cytometry; assay type: functional, cell-based
MDA-MB-231 [5] = assay: Cell cycle arest in human MDA-MB-231 cells assessed as increase in p21 mRNA expression at 5 uM after 24 hrs by RT-PCR; assay type: functional, cell-based; how it was run: as §2
MDA-MB-231 [6] = assay: Induction of apoptosis in human MDA-MB-231 cells assessed as increase in caspase level at 5 uM after 24 hrs; assay type: functional, cell-based
How it was run: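 MDA-MB231 cells kept serum-deprived for 4 h, then treated 24 h at 5 µM. Cells incubated with caspase substrate DEVD-rhodamine-110 in a homogeneous caspase assay. Fluorescence of released rhodamine-110 measured at […].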

MDA-MB-231 [7] = assay: Cell cycle arrest in human MDA-MB-231 cells assessed as increase in p53 mRNA expression at 5 uM after 24 hrs by RT-PCR; assay type: functional, cell-based; how it was run: as §2
MDA-MB-231 [8] = assay: Cell cycle arrest in human MDA-MB-231 cells assessed as reduction in bcl2 mRNA expression at 5 uM after 24 hrs by RT-PCR; assay type: functional, cell-based; how it was run: as §2
MDA-MB-231 [9] = assay: Cell cycle arrest in human MDA-MB-231 cells assessed as reduction in cyclin A1 mRNA expression at 5 uM after 24 hrs by RT-PCR; assay type: functional, cell-based; how it was run: as §2
MDA-MB-231 [10] = assay: Cell cycle arest in human MDA-MB-231 cells assessed as increase in sub G1 phase at 5 uM after 24 hrs annexin-V FITC and PI staining by flow cytometry; assay type: functional, cell-based
MDA-MB-231 [11] = assay: Induction of apoptosis in human MDA-MB-231 cells assessed as early apoptotic cells at 5 uM after 24 hrs annexin-V FITC and PI staining by flow cytometry; assay type: functional, cell-based
How it was run: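 MDA-MB231 cells (1 × 10⁶) grown overnight in six-well plates, then given 5 µM final compound or vehicle (0.001% DMSO) for 24 h. Floating and adherent cells harvested by trypsinization and washed with PBS. 1 × 10⁵ cells stained with Annexin V-FITC and propidium iodide and analysed by flow cytometry with 488 nm excitation; Annexin V-FITC read at 535 nm emission.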

[12] = Homo sapiens, MDA-MB-231, 24 h, read-out: IC50
[13] = Homo sapiens, HEK293, 24 h, read-out: IC50
[14] = Homo sapiens, MCF7, 24 h, read-out: IC50
[15] = Homo sapiens, HeLa, 24 h, read-out: IC50

| Compound | IC50 (MDA-MB-231 [1]; [12]) | IC50 (HEK293; [13]) | IC50 (HeLa; hela) | IC50 (MCF7; [14]) | IC50 (HeLa; [15]) | IC50 (HEK293; hek293) | also measured |
| --- | --- | --- | --- | --- | --- | --- | --- |
| Cc1cc(O)c(C(=O)/C=C/c2ccc(Br)cc2)c(-c2ccc(OCc3ccccc3)cc2)c1C(=O)/C=C/c1ccc(Br)cc1 | 30 µM | 20 µM | Not Active | 30 µM |  |  |  |
| Cc1cc(O)c(C(=O)/C=C/c2ccccc2)c(-c2ccc(Br)cc2)c1C(=O)/C=C/c1ccccc1 | 8 µM | 30 µM |  | 10 µM | 30 µM |  |  |
| Cc1cc(O)c(C(=O)/C=C/c2ccc3ccccc3c2)c(-c2ccc(Cl)cc2)c1C(=O)/C=C/c1ccc2ccccc2c1 |  |  | Not Active |  |  | Not Active | IC50 (MDA-MB-231 [1]; mda-mb-231): Not Active; IC50 (MCF7; mcf7): Not Active |
| Cc1cc(O)c(C(=O)/C=C/c2ccc(OCc3ccccc3)cc2)c(-c2ccc(Br)cc2)c1C(=O)/C=C/c1ccc(OCc2ccccc2)cc1 | 20 µM | 25 µM | Not Active | 20 µM |  |  |  |
| Cc1cc(O)c(C(=O)/C=C/c2ccccc2Cl)c(-c2ccccc2)c1C(=O)/C=C/c1ccccc1Cl |  |  | Not Active |  |  | Not Active | IC50 (MDA-MB-231 [1]; mda-mb-231): Not Active; IC50 (MCF7; mcf7): Not Active |
| COc1ccc(/C=C/C(=O)c2c(C)cc(O)c(C(=O)/C=C/c3ccc(OC)cc3)c2-c2ccc(OCc3ccccc3)cc2)cc1 | 12 µM | 28 µM |  | 30 µM | 28 µM |  |  |
| Cc1cc(O)c(C(=O)/C=C/c2ccc(Br)cc2)c(-c2ccccc2)c1C(=O)/C=C/c1ccc(Br)cc1 | 10 µM | 10 µM |  | 10 µM | 33.5 µM |  |  |
| Cc1cc(O)c(C(=O)/C=C/c2cccc(Cl)c2)c(-c2ccccc2)c1C(=O)/C=C/c1cccc(Cl)c1 | 4.67 µM | 15 µM |  | 20 µM | 22 µM |  | Activity (MDA-MB-231 [2]): Active; Activity (MDA-MB-231 [3]): Active; Activity (MDA-MB-231 [4]): Active; Activity (MDA-MB-231 [5]): Active; Activity (MDA-MB-231 [6]): Active; Activity (MDA-MB-231 [7]): Active; Activity (MDA-MB-231 [8]): Active; Activity (MDA-MB-231 [9]): Active; Activity (MDA-MB-231 [10]): Active; Activity (MDA-MB-231 [11]): Active |
| Cc1cc(O)c(C(=O)/C=C/c2ccc(Cl)cc2)c(-c2ccc(Cl)cc2)c1C(=O)/C=C/c1ccc(Cl)cc1 | 30 µM |  | Not Active | 28 µM |  | Not Active |  |
| Cc1cc(O)c(C(=O)/C=C/c2ccc(F)cc2)c(-c2ccccc2)c1C(=O)/C=C/c1ccc(F)cc1 | 20 µM |  |  | 20 µM | 30 µM | Not Active |  |
| COc1ccc(/C=C/C(=O)c2c(C)cc(O)c(C(=O)/C=C/c3ccc(OC)c(OC)c3)c2-c2ccccc2)cc1OC |  |  | Not Active |  |  | Not Active | IC50 (MDA-MB-231 [1]; mda-mb-231): Not Active; IC50 (MCF7; mcf7): Not Active |
| Cc1cc(O)c(C(=O)/C=C/c2ccc(Cl)cc2)c(-c2ccc(Br)cc2)c1C(=O)/C=C/c1ccc(Cl)cc1 | 15 µM | 25 µM |  | 20 µM | 32 µM |  |  |
| Cc1cc(O)c(C(=O)/C=C/c2ccc(OCc3ccccc3)cc2)c(-c2ccc(OCc3ccccc3)cc2)c1C(=O)/C=C/c1ccc(OCc2ccccc2)cc1 | 20 µM | 30 µM | Not Active | 26 µM |  |  |  |
| Cc1cc(O)c(C(=O)/C=C/c2cccc3ccccc23)c(-c2ccc(Cl)cc2)c1C(=O)/C=C/c1cccc2ccccc12 | 30 µM | 30 µM | Not Active | 30 µM |  |  |  |
| COc1ccc(/C=C/C(=O)c2c(C)cc(O)c(C(=O)/C=C/c3ccc(OC)c(OC)c3)c2-c2ccc(OCc3ccccc3)cc2)cc1OC | 22 µM | 30 µM | Not Active | 30 µM |  |  |  |
| COc1ccc(/C=C/C(=O)c2c(C)cc(O)c(C(=O)/C=C/c3ccc(OC)cc3)c2-c2ccc(Br)cc2)cc1 |  |  | Not Active |  |  | Not Active | IC50 (MDA-MB-231 [1]; mda-mb-231): Not Active; IC50 (MCF7; mcf7): Not Active |
| Cc1cc(O)c(C(=O)/C=C/c2ccc(Cl)cc2)c(-c2ccc(OCc3ccccc3)cc2)c1C(=O)/C=C/c1ccc(Cl)cc1 | 30 µM |  | Not Active |  |  | Not Active | IC50 (MCF7; mcf7): Not Active |
| CC/C(=C(\c1ccccc1)c1ccc(OCCN(C)C)cc1)c1ccccc1 [TAMOXIFEN] | 10 µM | 10 µM |  | 8.9 µM | 12.5 µM |  |  |
| Cc1cc(O)c(C(=O)/C=C/c2ccc(F)cc2)c(-c2ccc(Br)cc2)c1C(=O)/C=C/c1ccc(F)cc1 | 22.3 µM | 20 µM | Not Active | 20 µM |  |  |  |
| Cc1cc(O)c(C(=O)/C=C/c2ccc(OCc3ccccc3)cc2)c(-c2ccccc2)c1C(=O)/C=C/c1ccc(OCc2ccccc2)cc1 | 10 µM | 30 µM |  | 10 µM | 20 µM |  |  |
| Cc1cc(O)c(C(=O)/C=C/c2ccc3ccccc3c2)c(-c2ccccc2)c1C(=O)/C=C/c1ccc2ccccc2c1 | 30 µM |  | Not Active | 31.5 µM |  | Not Active |  |
| COc1ccc(/C=C/C(=O)c2c(C)cc(O)c(C(=O)/C=C/c3ccc(OC)cc3)c2-c2ccccc2)cc1 |  |  | Not Active |  |  | Not Active | IC50 (MDA-MB-231 [1]; mda-mb-231): Not Active; IC50 (MCF7; mcf7): Not Active |
| Cc1cc(O)c(C(=O)/C=C/c2ccccc2)c(-c2ccc(OCc3ccccc3)cc2)c1C(=O)/C=C/c1ccccc1 |  |  | Not Active |  |  | Not Active | IC50 (MDA-MB-231 [1]; mda-mb-231): Not Active; IC50 (MCF7; mcf7): Not Active |
| Cc1cc(O)c(C(=O)/C=C/c2cccc3ccccc23)c(-c2ccccc2)c1C(=O)/C=C/c1cccc2ccccc12 |  |  | Not Active | 30 µM |  | Not Active | IC50 (MDA-MB-231 [1]; mda-mb-231): Not Active |
| Cc1cc(O)c(C(=O)/C=C/c2ccccc2)c(-c2ccccc2)c1C(=O)/C=C/c1ccccc1 | 8.5 µM |  | Not Active | 10 µM |  | Not Active |  |
| Cc1cc(O)c(C(=O)/C=C/c2ccc(Cl)cc2)c(-c2ccccc2)c1C(=O)/C=C/c1ccc(Cl)cc1 | 7.9 µM | 10 µM |  | 10 µM | 30 µM |  |  |
| Cc1cc(O)c(C(=O)/C=C/c2ccccc2Cl)c(-c2ccc(Cl)cc2)c1C(=O)/C=C/c1ccccc1Cl | 29 µM | 30 µM | Not Active | 30 µM |  |  |  |
| Cc1cc(O)c(C(=O)/C=C/c2ccc(Br)cc2)c(-c2ccc(Br)cc2)c1C(=O)/C=C/c1ccc(Br)cc1 | 18 µM | 30 µM |  | 15 µM | 30 µM |  |  |
| Cc1cc(O)c(C(=O)/C=C/c2ccc(F)cc2)c(-c2ccc(OCc3ccccc3)cc2)c1C(=O)/C=C/c1ccc(F)cc1 | 15 µM | 30 µM |  | 28 µM | 25 µM |  |  |
| Cc1cc(O)c(C(=O)/C=C/c2ccccc2)c(-c2ccc(Cl)cc2)c1C(=O)/C=C/c1ccccc1 | 4.4 µM | 5 µM | Not Active | 15 µM |  |  | Activity (MDA-MB-231 [2]): Active; Activity (MDA-MB-231 [4]): Active; Activity (MDA-MB-231 [5]): Active; Activity (MDA-MB-231 [6]): Active; Activity (MDA-MB-231 [7]): Active; Activity (MDA-MB-231 [8]): Active; Activity (MDA-MB-231 [9]): Active; Activity (MDA-MB-231 [10]): Active; Activity (MDA-MB-231 [11]): Active |
